Measured values published in ChEMBL document CHEMBL4819139, “Green synthesis of therapeutically active 1,3,4-oxadiazoles as antioxidants, selective COX-2 inhibitors and their in silico studies” (Bioorg Med Chem Lett, 2021).
Values after ≈ are worked out from the molar mass of the structure shown.

Assays:
[1] = Antioxidant activity assessed as DPPH free radical scavenging activity in iron free medium; format: functional
[2] = biological target: T1, Prostaglandin G/H synthase 2 (Homo sapiens, UniProt P35354); test: Inhibition of COX-2 (unknown origin)
T1 sequence (P35354 whole entry): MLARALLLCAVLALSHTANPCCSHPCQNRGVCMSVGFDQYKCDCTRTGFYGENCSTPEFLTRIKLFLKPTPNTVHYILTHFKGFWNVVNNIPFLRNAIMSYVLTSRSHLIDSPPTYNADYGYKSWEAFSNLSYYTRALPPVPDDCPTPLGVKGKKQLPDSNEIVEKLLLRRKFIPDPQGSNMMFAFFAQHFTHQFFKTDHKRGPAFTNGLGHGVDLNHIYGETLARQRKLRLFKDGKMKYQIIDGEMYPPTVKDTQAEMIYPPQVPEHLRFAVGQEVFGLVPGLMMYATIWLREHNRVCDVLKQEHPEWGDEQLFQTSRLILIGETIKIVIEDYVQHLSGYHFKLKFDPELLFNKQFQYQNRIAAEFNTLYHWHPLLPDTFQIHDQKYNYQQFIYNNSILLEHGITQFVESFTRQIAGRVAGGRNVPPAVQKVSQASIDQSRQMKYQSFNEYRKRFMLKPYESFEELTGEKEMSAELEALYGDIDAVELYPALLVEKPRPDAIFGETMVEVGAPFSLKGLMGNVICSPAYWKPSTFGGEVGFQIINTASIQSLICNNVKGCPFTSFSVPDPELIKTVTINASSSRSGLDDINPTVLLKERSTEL
Procedure, shortened: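 Percent COX-2 inhibition was measured at several compound concentrations. Mefenamic acid served as the reference standard.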

[3] = biological target: Prostaglandin G/H synthase 1 (Homo sapiens, UniProt P23219); test: Inhibition of COX-1 (unknown origin)
Prostaglandin G/H synthase 1, sequence (P23219 whole entry): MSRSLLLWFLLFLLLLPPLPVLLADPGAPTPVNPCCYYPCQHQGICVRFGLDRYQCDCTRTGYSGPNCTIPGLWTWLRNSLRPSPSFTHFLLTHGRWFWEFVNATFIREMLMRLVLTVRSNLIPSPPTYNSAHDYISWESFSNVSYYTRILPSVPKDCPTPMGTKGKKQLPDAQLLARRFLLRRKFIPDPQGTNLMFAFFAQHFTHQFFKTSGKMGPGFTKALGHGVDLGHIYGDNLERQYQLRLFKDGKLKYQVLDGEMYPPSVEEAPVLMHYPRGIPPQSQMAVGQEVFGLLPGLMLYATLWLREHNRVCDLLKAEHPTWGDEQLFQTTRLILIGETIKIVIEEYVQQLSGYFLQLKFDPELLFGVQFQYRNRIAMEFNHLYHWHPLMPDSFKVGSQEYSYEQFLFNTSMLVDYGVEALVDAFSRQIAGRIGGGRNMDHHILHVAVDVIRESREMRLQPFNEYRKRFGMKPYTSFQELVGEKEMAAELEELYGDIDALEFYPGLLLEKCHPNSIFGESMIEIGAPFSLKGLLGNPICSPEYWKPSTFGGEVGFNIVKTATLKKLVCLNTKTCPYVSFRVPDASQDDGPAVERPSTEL

## Cc1cc(C)c2c(CSc3nnc(CSc4nc5ccccc5o4)o3)cc(=O)oc2c1
[1]
  IC50: 33.41 µg/mL (≈ 74 µM)
[2]
  IC50: 55.4 µM
[3]
  IC50: 1120 µM

## O=c1cc(CSc2nnc(CSc3nc4ccccc4o3)o2)c2ccc3ccccc3c2o1
[1]
  IC50: 23.71 µg/mL (≈ 50.1 µM)
[2]
  IC50: 27.1 µM
[3]
  IC50: 919 µM

## Cc1ccc2oc(=O)cc(CSc3nnc(CSc4nc5ccccc5o4)o3)c2c1
[1]
  IC50: 24.04 µg/mL (≈ 54.9 µM)
[2]
  IC50: 45.6 µM
[3]
  IC50: 562 µM

## O=c1cc(CSc2nnc(CSc3nc4ccccc4o3)o2)c2c(ccc3ccccc32)o1
[1]
  IC50: 45.86 µg/mL (≈ 96.8 µM)
[2]
  IC50: 51.9 µM
[3]
  IC50: 226 µM

## O=c1cc(CSc2nnc(CSc3nc4cc(Cl)ccc4o3)o2)c2c(ccc3ccccc32)o1
[1]
  IC50: 26.78 µg/mL (≈ 52.7 µM)
[2]
  IC50: 34.8 µM
[3]
  IC50: 642 µM

## O=c1cc(CSc2nnc(CSc3nc4cc(Cl)ccc4o3)o2)c2ccc3ccccc3c2o1
[1]
  IC50: 23.95 µg/mL (≈ 47.1 µM)
[2]
  IC50: 22.3 µM
[3]
  IC50: 558 µM

## Cc1cc(C)c2c(CSc3nnc(CSc4nc5cc(Cl)ccc5o4)o3)cc(=O)oc2c1
[1]
  IC50: 26.98 µg/mL (≈ 55.5 µM)
[2]
  IC50: 27.2 µM
[3]
  IC50: 505 µM

## COc1ccc2oc(=O)cc(CSc3nnc(CSc4nc5cc(Cl)ccc5o4)o3)c2c1
[1]
  IC50: 52.85 µg/mL (≈ 108 µM)
[2]
  IC50: 91.3 µM
[3]
  IC50: 1180 µM

## COc1ccc2oc(=O)cc(CSc3nnc(CSc4nc5ccccc5o4)o3)c2c1
[1]
  IC50: 63.09 µg/mL (≈ 139 µM)
[2]
  IC50: 72.6 µM
[3]
  IC50: 230 µM

## Cc1ccc2c(CSc3nnc(CSc4nc5cc(Cl)ccc5o4)o3)cc(=O)oc2c1
[1]
  IC50: 27.73 µg/mL (≈ 58.8 µM)
[2]
  IC50: 29 µM
[3]
  IC50: 308 µM

## Cc1ccc2c(CSc3nnc(CSc4nc5ccccc5o4)o3)cc(=O)oc2c1
[1]
  IC50: 49.87 µg/mL (≈ 114 µM)
[2]
  IC50: 54.3 µM
[3]
  IC50: 199 µM

## Cc1ccc2oc(=O)cc(CSc3nnc(CSc4nc5cc(Cl)ccc5o4)o3)c2c1
[1]
  IC50: 48.69 µg/mL (≈ 103 µM)
[2]
  IC50: 115 µM
[3]
  IC50: 437 µM

## O=C1O[C@H]([C@@H](O)CO)C(O)=C1O [ASCORBIC ACID]
[1]
  IC50: 25.74 µg/mL (≈ 146 µM)

## Cc1cccc(Nc2ccccc2C(=O)O)c1C [MEFENAMIC ACID]
[2]
  IC50: 104 µM
[3]
  IC50: 772 µM
